For one data set, the target named is Ephrin type-B receptor 2 (Homo sapiens, UniProt P29323). The experiment in a line: Inhibition of EphB2 (unknown origin) in presence of ATP. In short, it runs like this:
(§1)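 Cell-free kinase assay using recombinant tyrosine kinases with 1 μmol/L ATP, run in quadruplicate. IC50 values determined.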

The target in data set [1] is Fibroblast growth factor receptor 4 (Homo sapiens, UniProt P22455). The experiment in a line: Inhibition of FGFR-4 (unknown origin) in presence of ATP.
In the next data set the target is Focal adhesion kinase 1 (Homo sapiens, UniProt Q05397). The experiment in a line: Inhibition of Fak (unknown origin) in presence of ATP. In short, it runs like this:
as §1

For data set [2], the target named is Receptor tyrosine-protein kinase erbB-4 (Homo sapiens, UniProt Q15303). The experiment in a line: Inhibition of ErbB4 (unknown origin) in presence of ATP.
In data set [3] the target is Epidermal growth factor receptor (Homo sapiens, UniProt P00533). The experiment in a line: Inhibition of EGFR phosphorylation in serum starved human A-431 cells incubated for 1 hr by immunoblotting analysis. It is filed as cell-based. In short, it runs like this:
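Cells starved overnight in basic medium with 0.5% FBS, incubated 1 h with compound or 0.1% DMSO, then stimulated 5 min at 37°C with human recombinant cognate ligand. Receptor immunoprecipitated from lysate and immunoblotted for phosphotyrosine; IC50 by nonlinear regression of percent inhibition, n = 4.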

Data set [4] concerns the target Mitogen-activated protein kinase 1 (Homo sapiens, UniProt P28482). The experiment in a line: Inhibition of ERK2 phosphorylation in VEGF-stimulated serum-starved human HUVEC cells by immunoblotting analysis. In kind it is cell-based. An outline of the steps:
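HUVECs serum-starved, treated with inhibitor (DMSO stock diluted in medium), then stimulated with VEGF. Lysates run on SDS-PAGE and immunoblotted with anti-phospho-p44/42 MAPK antibody. Four independent experiments.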
Background: Immunoblotting shows a protein as a band on a membrane.

Data set [5] deals with Mitogen-activated protein kinase 3 (Homo sapiens, UniProt P27361). Put plainly: Inhibition of ERK1 phosphorylation in bFGF-stimulated serum-starved human HUVEC cells by immunoblotting analysis. In kind it is cell-based.
The next data set deals with MDA-MB-231. Put plainly: Antitumor activity against human MDA-MB-231 cells xenografted in gamma-irradiation induced RH-rnu/rnu athymic rat assessed as tumor growth inhibition at 1.0 mg/kg, po administered once daily for 2 weeks and measured on day 14 relative to control. It is filed as functional. The note with it: MDA-MB-231, light or radiation study, 336 h, read-out: TGI. An outline of the steps: (§2)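 Rats were γ-irradiated with 7 Gy whole body, and 24 h later received s.c. tumor cells. Fragments (20-30 mg) from ~1,500 mm3 tumors were then implanted s.c. into irradiated athymic rats. Oral dosing at 0.2 or 1 mg/kg or vehicle ran once daily for 2 weeks from day 0. Tumors were measured with calipers twice weekly (length×width²×0.5). TGI% was taken versus vehicle on day 14 (BxPC-3: day 13), with an unpaired t test on RTV.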
Background: In xenograft studies the graft and the host belong to different species.

A further data set deals with BXPC-3. Put plainly: Antitumor activity against human BXPC-3 cells xenografted in gamma-irradiation induced RH-rnu/rnu athymic rat assessed as tumor growth inhibition at 0.2 mg/kg, po administered once daily for 2 weeks and measured on day 13 relative to control. The note with it: BXPC-3, light or radiation study, 336 h, read-out: TGI. It is filed as functional. In short, it runs like this: as §2

For another data set, the system named is LoVo. The experiment in a line: Antitumor activity against human LoVo cells xenografted in gamma-irradiation induced RH-rnu/rnu athymic rat assessed as relative tumor volume at 1 mg/kg, po administered once daily for 2 weeks and measured on day 21. It is filed as functional. An outline of the steps: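 Tumor fragments were grown in γ-irradiated (7 Gy) athymic rats, followed by once-daily oral dosing at 1 mg/kg for 2 weeks. Tumor volume was measured with calipers as length×width²×0.5. Relative tumor volume was calculated as volume on day x divided by volume on day 0.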

Data set [6] has as its system Calu-6. Put plainly: Antitumor activity against human Calu-6 cells xenografted in RH-rnu/rnu athymic rat assessed as tumor growth inhibition at 1.0 mg/kg, po administered […] by DCE-MRI analysis. It is filed as functional, organism-based. In short, it runs like this: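 Calu-6 tumor-bearing athymic rats were randomized at 274-287 mm3 and dosed orally at 0.2 or 1.0 mg/kg or vehicle once daily on days 0-13. Tumor growth was followed by T2-weighted MRI at 1.5 T through day 21.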

For data set [7], the system named is Calu-6. The experiment in a line: Antitumor activity against human Calu-6 cells xenografted in RH-rnu/rnu athymic rat assessed as larger enclosed median lumen area by the halos in tumor by measuring vessel diameter at 1 mg/kg, po administered for 14 days by H33342 dye based fluorescence microscopic analysis. It is filed as functional. The following applies: time 14 day. In short, it runs like this: (§3)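 Calu-6 tumor-bearing athymic rats, three per group, received oral drug at 0.2 or 1 mg/kg or vehicle on days 0-13. They were killed 1 min after i.v. H33342 at 20 mg/kg on day 13. 10 µm cryosections were cut from five tumor levels at least 200 µm apart and examined under UV epifluorescence. The major axis of fluorescent halos around vessels was measured by image analysis, with a Mann-Whitney test.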

Data set [8] deals with Calu-6. Put plainly: Antitumor activity against human Calu-6 cells xenografted in RH-rnu/rnu athymic rat assessed as increased ratio of enlarged vessels with >100 uM diameter in tumor at 1 mg/kg, po administered for 14 days by H33342 dye based fluorescence microscopic analysis relative to control. In kind it is functional. The note with it: time 14 day. An outline of the steps:
as §3

Data set [9] relates to Calu-6. The experiment in a line: Antitumor activity against human Calu-6 cells xenografted in RH-rnu/rnu athymic rat assessed as decreased microvessel density at 1 mg/kg, po administered for 14 days by immunofluorescence staining analysis relative to control. It is filed as functional. The note with it: time 14 day. The arrangement: scale not given: the % may be the effect or the level left.

Data set [10] in a line: AUC (0-infinity) in F344/N JcL-rnu athymic rat at 1 mg/kg, po measured upto 72 hrs by HPLC-MS/MS analysis. The following applies: in vivo. It is filed as ADME, organism-based. In short, it runs like this: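 Female athymic rats, four per group, given a single oral dose suspended in 0.5% methyl cellulose in water. Tail-vein blood was drawn at set times up to 72 h. Serum was spiked with internal standard, deproteinated with acetonitrile and analysed by HPLC-MS/MS. AUCinf came from noncompartmental analysis.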

The nature of data set [11]: Half life in F344/N JcL-rnu athymic rat at 0.04 mg/kg, po measured upto 72 hrs by HPLC-MS/MS analysis. It is filed as ADME, organism-based. The note with it: in vivo. In short, it runs like this: (§4)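 Female F344/N JcL-rnu rats, four per group, single p.o. dose suspended in 0.5% methyl cellulose. Tail-vein blood sampled at set times to 72 h. Serum spiked with internal standard, deproteinated with acetonitrile, analysed by HPLC-MS/MS. Parameters derived by noncompartmental analysis.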

Data set [12] is described as follows: Cmax in F344/N JcL-rnu athymic rat at 1 mg/kg, po measured upto 72 hrs by HPLC-MS/MS analysis. In kind it is ADME, organism-based. The note with it: in vivo. In short, it runs like this:
as §4

Data set [13] in a line: Cmax in F344/N JcL-rnu athymic rat at 5 mg/kg, po measured upto 72 hrs by HPLC-MS/MS analysis. The note with it: in vivo. It is filed as ADME, organism-based. An outline of the steps: as §4
Data set [14] in a line: Tmax in F344/N JcL-rnu athymic rat at 1 mg/kg, po measured upto 72 hrs by HPLC-MS/MS analysis. In kind it is ADME, organism-based. The note with it: in vivo. An outline of the steps: as §4
Data set [15] can be described thus: Minimum concentration at steady state in F344/N JcL-rnu athymic rat at 0.2 mg/kg/day, po measured upto 72 hrs by HPLC-MS/MS analysis. It is filed as ADME, organism-based. The note with it: in vivo. An outline of the steps:
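Steady-state serum levels for repeated oral 0.2 mg/kg daily dosing were simulated from single-dose serum data (female F344/N JcL-rnu rats, four per group, tail-vein sampling to 72 h, HPLC-MS/MS, noncompartmental analysis), not measured directly.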

The test system of another data set is A549. The experiment in a line: Antitumor activity against human A549 cells xenografted in F344/N Jcl-rnu athymic rat assessed as reduction in number of CD31-positive cells in viable regions of tumor at 0.04 mg/kg, po administered once daily for 7 days by immunofluorescence staining analysis relative to control. The following applies: time 7 day.

Active and inactive are the calls of the source.

Sequence of Mitogen-activated protein kinase 3 (P27361 whole entry, the tested form may be a part): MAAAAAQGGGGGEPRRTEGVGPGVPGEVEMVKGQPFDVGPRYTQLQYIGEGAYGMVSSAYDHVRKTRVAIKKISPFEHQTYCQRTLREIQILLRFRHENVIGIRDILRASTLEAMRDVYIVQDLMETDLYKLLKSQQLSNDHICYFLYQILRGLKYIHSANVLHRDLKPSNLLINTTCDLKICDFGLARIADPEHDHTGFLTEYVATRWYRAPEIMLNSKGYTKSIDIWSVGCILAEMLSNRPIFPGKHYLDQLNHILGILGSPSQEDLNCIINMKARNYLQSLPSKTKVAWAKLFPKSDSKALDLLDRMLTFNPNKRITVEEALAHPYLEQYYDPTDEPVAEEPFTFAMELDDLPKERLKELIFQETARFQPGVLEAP
Sequence of Focal adhesion kinase 1 (Q05397 whole entry): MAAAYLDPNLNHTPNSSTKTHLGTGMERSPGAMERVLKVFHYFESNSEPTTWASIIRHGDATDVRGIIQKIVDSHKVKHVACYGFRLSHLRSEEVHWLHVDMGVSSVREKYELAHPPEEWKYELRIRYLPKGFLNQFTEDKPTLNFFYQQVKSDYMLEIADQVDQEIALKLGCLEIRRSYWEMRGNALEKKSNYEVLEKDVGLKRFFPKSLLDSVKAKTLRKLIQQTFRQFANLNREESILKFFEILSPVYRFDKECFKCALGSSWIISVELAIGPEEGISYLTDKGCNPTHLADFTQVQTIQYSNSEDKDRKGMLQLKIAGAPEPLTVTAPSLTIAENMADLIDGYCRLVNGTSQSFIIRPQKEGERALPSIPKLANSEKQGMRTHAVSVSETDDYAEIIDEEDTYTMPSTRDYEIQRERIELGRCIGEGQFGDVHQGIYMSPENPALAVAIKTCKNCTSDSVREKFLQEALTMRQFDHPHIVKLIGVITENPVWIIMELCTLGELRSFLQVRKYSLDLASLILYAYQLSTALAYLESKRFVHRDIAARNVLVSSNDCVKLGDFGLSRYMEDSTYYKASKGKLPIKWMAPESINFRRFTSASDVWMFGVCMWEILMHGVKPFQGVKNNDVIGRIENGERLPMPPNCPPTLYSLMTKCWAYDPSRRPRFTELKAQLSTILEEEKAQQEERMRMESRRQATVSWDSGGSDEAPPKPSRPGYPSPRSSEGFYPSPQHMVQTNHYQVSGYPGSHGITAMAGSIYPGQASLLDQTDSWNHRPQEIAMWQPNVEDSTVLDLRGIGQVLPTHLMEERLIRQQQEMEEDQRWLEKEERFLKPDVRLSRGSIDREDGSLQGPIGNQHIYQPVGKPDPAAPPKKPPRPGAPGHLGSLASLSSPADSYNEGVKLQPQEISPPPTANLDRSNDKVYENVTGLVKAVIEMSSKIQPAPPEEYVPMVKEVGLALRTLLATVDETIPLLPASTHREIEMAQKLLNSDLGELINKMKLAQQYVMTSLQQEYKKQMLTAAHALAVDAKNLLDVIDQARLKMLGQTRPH
Sequence of Fibroblast growth factor receptor 4 (P22455 whole entry): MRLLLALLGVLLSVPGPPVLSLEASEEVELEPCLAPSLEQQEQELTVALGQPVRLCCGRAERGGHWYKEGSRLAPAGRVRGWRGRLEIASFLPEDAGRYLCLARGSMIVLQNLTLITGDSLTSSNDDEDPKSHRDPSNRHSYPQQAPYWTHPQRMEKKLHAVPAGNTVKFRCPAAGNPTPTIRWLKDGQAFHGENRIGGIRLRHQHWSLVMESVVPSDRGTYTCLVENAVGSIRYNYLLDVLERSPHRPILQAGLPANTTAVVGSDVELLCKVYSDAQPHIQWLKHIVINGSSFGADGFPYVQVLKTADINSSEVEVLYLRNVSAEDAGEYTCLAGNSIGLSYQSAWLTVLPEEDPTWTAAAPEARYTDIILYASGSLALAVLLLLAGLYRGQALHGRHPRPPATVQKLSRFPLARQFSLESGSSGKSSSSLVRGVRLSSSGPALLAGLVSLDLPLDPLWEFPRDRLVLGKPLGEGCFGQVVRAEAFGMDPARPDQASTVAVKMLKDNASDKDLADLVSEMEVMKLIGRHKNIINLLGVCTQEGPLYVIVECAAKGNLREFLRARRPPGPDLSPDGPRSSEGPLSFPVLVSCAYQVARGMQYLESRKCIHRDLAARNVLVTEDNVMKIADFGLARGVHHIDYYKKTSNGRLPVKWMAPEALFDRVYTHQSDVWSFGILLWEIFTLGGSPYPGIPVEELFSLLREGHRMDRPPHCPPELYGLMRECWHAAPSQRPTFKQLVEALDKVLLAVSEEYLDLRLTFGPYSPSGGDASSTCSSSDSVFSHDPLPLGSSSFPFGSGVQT
Sequence of Epidermal growth factor receptor (P00533 whole entry): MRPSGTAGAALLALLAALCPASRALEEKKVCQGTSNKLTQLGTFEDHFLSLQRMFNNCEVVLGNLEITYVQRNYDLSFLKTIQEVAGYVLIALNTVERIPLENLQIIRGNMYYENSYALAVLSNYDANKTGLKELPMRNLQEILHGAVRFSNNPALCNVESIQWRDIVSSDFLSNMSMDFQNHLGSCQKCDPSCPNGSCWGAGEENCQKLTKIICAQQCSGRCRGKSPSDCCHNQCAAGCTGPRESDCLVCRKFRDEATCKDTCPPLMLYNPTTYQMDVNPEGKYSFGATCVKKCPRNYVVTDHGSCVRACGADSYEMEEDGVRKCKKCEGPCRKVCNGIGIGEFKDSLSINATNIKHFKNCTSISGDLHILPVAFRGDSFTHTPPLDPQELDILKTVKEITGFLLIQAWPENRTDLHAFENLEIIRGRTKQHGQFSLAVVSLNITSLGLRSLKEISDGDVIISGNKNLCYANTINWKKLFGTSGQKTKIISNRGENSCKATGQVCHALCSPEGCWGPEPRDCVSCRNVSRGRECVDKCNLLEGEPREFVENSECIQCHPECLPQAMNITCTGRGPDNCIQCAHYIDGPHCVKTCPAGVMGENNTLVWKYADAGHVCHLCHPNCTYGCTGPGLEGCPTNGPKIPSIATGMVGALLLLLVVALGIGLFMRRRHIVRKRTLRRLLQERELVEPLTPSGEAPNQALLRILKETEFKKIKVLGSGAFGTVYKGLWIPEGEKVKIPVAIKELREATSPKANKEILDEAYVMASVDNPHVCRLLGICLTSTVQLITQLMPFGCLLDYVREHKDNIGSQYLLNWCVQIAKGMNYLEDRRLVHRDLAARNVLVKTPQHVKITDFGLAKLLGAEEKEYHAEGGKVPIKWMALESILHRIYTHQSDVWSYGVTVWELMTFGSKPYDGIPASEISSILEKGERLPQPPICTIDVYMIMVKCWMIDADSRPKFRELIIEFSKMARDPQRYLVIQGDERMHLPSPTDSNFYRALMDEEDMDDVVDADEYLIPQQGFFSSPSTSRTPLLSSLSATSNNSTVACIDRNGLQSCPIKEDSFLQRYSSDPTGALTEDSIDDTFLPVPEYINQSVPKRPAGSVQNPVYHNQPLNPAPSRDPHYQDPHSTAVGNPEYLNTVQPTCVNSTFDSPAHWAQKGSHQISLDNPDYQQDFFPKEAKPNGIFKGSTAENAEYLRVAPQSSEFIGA
Sequence of Mitogen-activated protein kinase 1 (P28482 whole entry): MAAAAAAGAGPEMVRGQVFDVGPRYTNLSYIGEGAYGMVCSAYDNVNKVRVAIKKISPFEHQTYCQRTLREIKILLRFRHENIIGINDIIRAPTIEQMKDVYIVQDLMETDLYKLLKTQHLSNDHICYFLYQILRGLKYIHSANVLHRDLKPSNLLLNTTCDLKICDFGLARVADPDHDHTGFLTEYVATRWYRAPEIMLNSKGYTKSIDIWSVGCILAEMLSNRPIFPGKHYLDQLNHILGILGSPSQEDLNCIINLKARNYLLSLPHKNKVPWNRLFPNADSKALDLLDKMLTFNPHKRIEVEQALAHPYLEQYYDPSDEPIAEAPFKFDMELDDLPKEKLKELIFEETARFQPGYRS
Sequence of Ephrin type-B receptor 2 (P29323 whole entry): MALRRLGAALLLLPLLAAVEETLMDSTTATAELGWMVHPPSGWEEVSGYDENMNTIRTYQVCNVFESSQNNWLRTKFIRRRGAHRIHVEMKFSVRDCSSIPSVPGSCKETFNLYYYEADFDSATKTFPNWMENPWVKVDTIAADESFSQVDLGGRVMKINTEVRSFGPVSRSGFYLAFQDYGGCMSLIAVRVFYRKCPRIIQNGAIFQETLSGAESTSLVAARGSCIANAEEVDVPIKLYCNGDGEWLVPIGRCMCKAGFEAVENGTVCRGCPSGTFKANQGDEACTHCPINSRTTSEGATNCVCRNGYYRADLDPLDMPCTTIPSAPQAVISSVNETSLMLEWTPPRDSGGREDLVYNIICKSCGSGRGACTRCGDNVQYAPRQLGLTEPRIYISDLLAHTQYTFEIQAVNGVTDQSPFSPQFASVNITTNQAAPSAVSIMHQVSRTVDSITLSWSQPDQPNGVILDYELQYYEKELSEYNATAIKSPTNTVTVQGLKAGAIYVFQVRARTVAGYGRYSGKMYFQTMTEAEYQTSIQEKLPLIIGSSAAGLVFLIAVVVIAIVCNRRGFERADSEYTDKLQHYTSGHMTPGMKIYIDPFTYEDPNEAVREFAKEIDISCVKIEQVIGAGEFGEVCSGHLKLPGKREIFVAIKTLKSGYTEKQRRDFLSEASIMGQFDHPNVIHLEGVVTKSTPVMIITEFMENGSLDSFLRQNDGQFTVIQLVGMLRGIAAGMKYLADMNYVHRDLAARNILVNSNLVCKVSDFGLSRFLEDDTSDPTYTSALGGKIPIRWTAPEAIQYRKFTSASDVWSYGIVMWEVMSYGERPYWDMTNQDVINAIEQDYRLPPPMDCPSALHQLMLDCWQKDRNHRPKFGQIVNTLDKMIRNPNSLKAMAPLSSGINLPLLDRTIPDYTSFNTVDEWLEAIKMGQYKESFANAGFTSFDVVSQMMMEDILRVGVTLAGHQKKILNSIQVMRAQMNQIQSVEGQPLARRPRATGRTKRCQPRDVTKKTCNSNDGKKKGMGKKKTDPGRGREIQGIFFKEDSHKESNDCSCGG

A word on the IC50: it is the midpoint of a concentration-inhibition curve. The AUC(0-inf) is total exposure, with the tail of the curve extrapolated. A word on the half-life: it is the time needed for the level to fall by half in the phase considered. The term Cmax denotes the maximum level reached in the sampled fluid or tissue. For orientation: Tmax means the time at which the peak concentration occurs. Regarding `COc1cc2nccc(Oc3ccc(NC(=O)Nc4cc(C)on4)c(Cl)c3)c2cc1OC` [TIVOZANIB], the IC50 is 24 nM on Ephrin type-B receptor 2; over 1000 nM in [1]; over 1000 nM at Focal adhesion kinase 1; over 1000 nM in data set [2]; “Not Determined(Insoluble)” in data set [3]; 0.18 nM in data set [4]. Further, the inhibition entry in [5] is “inactive”. In addition, the inhibition in vivo at 1 mg/kg in the data set with MDA-MB-231 is over 100%. In addition, the inhibition in vivo at 0.2 mg/kg in the data set with BXPC-3 came out at 60.7%. Also, the Activity amounted to 0.85 in the data set on LoVo; 65.8 um with Calu-6 [7]; 30.3% in the data set on Calu-6 [8]; 71.2% with Calu-6 [9]; 15.7% in the data set with A549. Also, in the data set with Calu-6 [6], the result was Active. In data set [10], the AUC(0-inf) turned out to be 7640 ng·h/mL. Moreover, the half-life in data set [11] was 555 min. Also, the Cmax in data set [12] is 484 ng/mL; in data set [13], 2820 ng/mL. In [14], the Tmax was found to be 4.25 h. In [15], the Cminss came to 22.2 ng/mL.

These data come from ChEMBL document CHEMBL5661970 (Cancer Res, 2006).
